# Reference: ChEMBL document CHEMBL1140227, “Histone deacetylase inhibitors through click chemistry” (J Med Chem, 2008)
# Assays:
# Type in all cases: functional
# [1] = tested on: IGROV-1; experiment: Growth inhibition of human IGROV1 cells at 10 uM relative to control; conditions: values are per cent of control
# Procedure, shortened: (§1)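 Single-dose preliminary screen in the NCI human cancer cell line panel, run by the NIH. Percent inhibition of cell line growth was calculated by comparison with untreated samples.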
# [2] = tested on: A498; experiment: Growth inhibition of human A498 cells at 10 uM relative to control; conditions: values are per cent of control; procedure, shortened: as §1
# [3] = tested on: HOP-92; experiment: Growth inhibition of human HOP92 cells at 10 uM relative to control; conditions: values are per cent of control; procedure, shortened: as §1
# [4] = cells; conditions: Homo sapiens, Cancer cell lines
# [5] = tested on: CAKI-1; experiment: Growth inhibition of human Caki1 cells at 10 uM relative to control; conditions: values are per cent of control; procedure, shortened: as §1
# [6] = tested on: M14; experiment: Growth inhibition of human M14 cells at 10 uM relative to control; conditions: values are per cent of control; procedure, shortened: as §1
# [7] = tested on: SF-268; experiment: Growth inhibition of human SF268 cells at 10 uM relative to control; conditions: values are per cent of control; procedure, shortened: as §1
# [8] = tested on: U-251; experiment: Growth inhibition of human U251 cells at 10 uM relative to control; conditions: values are per cent of control
# Procedure, shortened: (§2)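 Single-dose NCI human tumour cell line screen, run by the NIH. Percent inhibition of cell line growth was calculated by comparison with untreated samples.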
# [9] = tested on: UO-31; experiment: Growth inhibition of human UO31 cells at 10 uM relative to control; conditions: values are per cent of control; procedure, shortened: as §2
# [10] = tested on: EKVX; experiment: Growth inhibition of human EKVX cells at 10 uM relative to control; conditions: values are per cent of control; procedure, shortened: as §1
# [11] = tested on: Leukemia cell; experiment: cells; conditions: Homo sapiens
# [12] = tested on: HCT-15; experiment: Growth inhibition of human HCT15 cells at 10 uM relative to control; conditions: values are per cent of control; procedure, shortened: as §1
# [13] = tested on: SNB-19; experiment: Growth inhibition of human SNB19 cells at 10 uM relative to control; conditions: values are per cent of control; procedure, shortened: as §1
# [14] = tested on: NCI-H322M; experiment: Growth inhibition of human NCI-H322M cells at 10 uM relative to control; conditions: values are per cent of control; procedure, shortened: as §1
# [15] = tested on: NCI/ADR-RES; experiment: Growth inhibition of human NCI/ADR-RES cells at 10 uM relative to control; conditions: values are per cent of control; procedure, shortened: as §1
# [16] = tested on: Melanoma cell; experiment: cells; conditions: Homo sapiens
# [17] = tested on: OVCAR-4; experiment: Growth inhibition of human OVCAR4 cells at 10 uM relative to control; conditions: values are per cent of control; procedure, shortened: as §1
# [18] = tested on: SK-MEL-28; experiment: Growth inhibition of human SK-MEL-28 cells at 10 uM relative to control; conditions: values are per cent of control; procedure, shortened: as §1
# [19] = tested on: KM12; experiment: Growth inhibition of human KM12 cells at 10 uM relative to control; conditions: values are per cent of control; procedure, shortened: as §1
# [20] = tested on: ACHN; experiment: Growth inhibition of human ACHN cells at 10 uM relative to control; conditions: values are per cent of control; procedure, shortened: as §1
# [21] = tested on: DU-145; experiment: Growth inhibition of human DU145 cells at 10 uM relative to control; conditions: values are per cent of control; procedure, shortened: as §1
# [22] = tested on: MDA-MB-468; experiment: Growth inhibition of human MDA-MB-468 cells at 10 uM relative to control; conditions: values are per cent of control; procedure, shortened: as §1
# [23] = tested on: COLO 205; experiment: Growth inhibition of human COLO205 cells at 10 uM relative to control; conditions: values are per cent of control; procedure, shortened: as §1
# [24] = tested on: NCI-H460; experiment: Growth inhibition of human NCI-H460 cells at 10 uM relative to control; conditions: values are per cent of control; procedure, shortened: as §1
# [25] = tested on: NCI-H522; experiment: Growth inhibition of human NCI-H522 cells at 10 uM relative to control; conditions: values are per cent of control; procedure, shortened: as §1
# [26] = tested on: HCC 2998; experiment: Growth inhibition of human HCC2998 cells at 10 uM relative to control; conditions: values are per cent of control; procedure, shortened: as §1
# [27] = tested on: TK-10; experiment: Growth inhibition of human TK10 cells at 10 uM relative to control; conditions: values are per cent of control; procedure, shortened: as §2
# [28] = tested on: OVCAR-5; experiment: Growth inhibition of human OVCAR5 cells at 10 uM relative to control; conditions: values are per cent of control; procedure, shortened: as §1
# [29] = tested on: 786-0; experiment: Growth inhibition of human 786-0 cells at 10 uM relative to control; conditions: values are per cent of control; procedure, shortened: as §1
# [30] = tested on: MCF7; experiment: Growth inhibition of human MCF7 cells at 10 uM relative to control; conditions: values are per cent of control; procedure, shortened: as §1
# [31] = tested on: SK-MEL-5; experiment: Growth inhibition of human SK-MEL-5 cells at 10 uM relative to control; conditions: values are per cent of control; procedure, shortened: as §1
# [32] = tested on: MOLT-4; experiment: Growth inhibition of human MOLT4 cells at 10 uM relative to control; conditions: values are per cent of control; procedure, shortened: as §1
compound,measurement,setting,value
O=C(/C=C/c1cn(CCc2ccccc2)nn1)NO,"growth, % of control at 10 µM",[1],44.6%
same,"growth, % of control at 10 µM",[2],52.4%
same,"growth, % of control at 10 µM",[3],-9.64%
same,growth percent at 10 µM,[4],46%
same,"growth, % of control at 10 µM",[5],52.9%
same,"growth, % of control at 10 µM",[6],44.7%
same,"growth, % of control at 10 µM",[7],57.2%
same,"growth, % of control at 10 µM",[8],40.7%
same,"growth, % of control at 10 µM",[9],37.4%
same,"growth, % of control at 10 µM",[10],44.6%
same,inhibition at 10 µM,[11],7%
same,"growth, % of control at 10 µM",[12],75.8%
same,"growth, % of control at 10 µM",[13],90%
same,"growth, % of control at 10 µM",[14],66%
same,"growth, % of control at 10 µM",[15],-13.7%
same,inhibition at 10 µM,[16],33%
same,"growth, % of control at 10 µM",[17],77.5%
same,"growth, % of control at 10 µM",[18],42.6%
same,"growth, % of control at 10 µM",[19],67.8%
same,"growth, % of control at 10 µM",[20],29.3%
same,"growth, % of control at 10 µM",[21],35.5%
same,"growth, % of control at 10 µM",[22],56%
same,"growth, % of control at 10 µM",[23],53.9%
same,"growth, % of control at 10 µM",[24],62.5%
same,"growth, % of control at 10 µM",[25],27.7%
same,"growth, % of control at 10 µM",[26],69.2%
same,"growth, % of control at 10 µM",[27],57.7%
same,"growth, % of control at 10 µM",[28],23.5%
same,"growth, % of control at 10 µM",[29],26.3%
same,"growth, % of control at 10 µM",[30],63.7%
same,"growth, % of control at 10 µM",[31],35.5%
same,"growth, % of control at 10 µM",[32],3.77%
